Reference: ChEMBL document CHEMBL3813629, “Antistaphylococcal Prenylated Acylphoroglucinol and Xanthones from Kielmeyera variabilis” (2016)
≈ marks a conversion by molar mass, not a printed value. Calls of active or inactive are those of the source.

Tests used:
Staphylococcus aureus [1] = assay: Antibacterial activity against MsrA macrolide-resistant Staphylococcus aureus RN4220 after 18 hrs by MTT assay; format: functional
Outline: (§1)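 Strains grown on nutrient agar 24 h at 37 °C; inoculum 1 × 10⁶ cfu/mL in normal saline, set against 0.5 McFarland standard. Samples dissolved in DMSO, diluted in cation-adjusted Mueller-Hinton broth (Ca²⁺ 20 mg/L, Mg²⁺ 10 mg/L), starting 1024 mg/L, twofold serial broth microdilution; 37 °C, 18 h; MTT added, 20 min; MIC = lowest concentration without yellow-to-blue change.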

Staphylococcus aureus [2] = assay: Antibacterial activity against […] Staphylococcus aureus XU212 expressing TetK efflux pump after 18 hrs by MTT assay; format: functional; outline: as §1
Staphylococcus aureus [3] = assay: Antibacterial activity against […] Staphylococcus aureus EMRSA-16 after 18 hrs by MTT assay; format: functional; outline: as §1
Staphylococcus aureus [4] = assay: Antibacterial activity against […] Staphylococcus aureus EMRSA-15 after 18 hrs by MTT assay; format: functional; outline: as §1
Staphylococcus aureus [5] = assay: Antibacterial activity against […] Staphylococcus aureus ATCC 25923 after 18 hrs by MTT assay; format: functional; outline: as §1
Staphylococcus aureus [6] = assay: Antibacterial activity against […] Staphylococcus aureus SA1199B over expressing NorA MDR efflux pump after 18 hrs by MTT assay; format: functional; outline: as §1
Staphylococcus aureus [7] = assay: […] activity against […] Staphylococcus aureus SA1199B over expressing NorA MDR efflux pump assessed as growth inhibition after 24 hrs using cell cultures pre-treated with compound for 24 hrs; format: functional, organism-based
Outline: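 MIC-plate wells from SA-1199B showing no growth sampled (10 μL) onto drug-free Mueller-Hinton agar, incubated 24 h; growth of colonies scored; bactericidal end point defined as ≥99.9% reduction versus starting inoculum. MBC plates themselves incubated 24 h at 37 °C before transfer.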

Compound	MIC (Staphylococcus aureus [1])	MIC (Staphylococcus aureus [2])	MIC (Staphylococcus aureus [3])	MIC (Staphylococcus aureus [4])	MIC (Staphylococcus aureus [5])	MIC (Staphylococcus aureus [6])	MIC (Staphylococcus aureus [1]; RN4220, 18 h) [µg/mL]	MIC (Staphylococcus aureus [2]; XU212, 18 h) [µg/mL]	MIC (Staphylococcus aureus [3]; EMRSA-16, 18 h) [µg/mL]	MIC (Staphylococcus aureus [4]; EMRSA-15, 18 h) [µg/mL]	MIC (Staphylococcus aureus [5]; ATCC 25923, 18 h) [µg/mL]	growth inhibition (GI) (Staphylococcus aureus [7])
CC[C@H](CC[C@@H](C)[C@H]1CC[C@H]2[C@@H]3CC=C4C[C@@H](O)CC[C@]4(C)[C@H]3CC[C@]12C)C(C)C	inactive	inactive	inactive	inactive	inactive	inactive						
COc1cc2c(=O)c3ccccc3oc2c(O)c1OC						64 µg/mL (≈ 235 µM)	> 512	128 (≈ 470 µM)	64 (≈ 235 µM)	> 512	128 (≈ 470 µM)	
COc1c(O)ccc2oc3ccccc3c(=O)c12						64 µg/mL (≈ 264 µM)	64 (≈ 264 µM)	128 (≈ 528 µM)	32 (≈ 132 µM)	64 (≈ 264 µM)	64 (≈ 264 µM)	
COc1cc(OC)c2c(=O)c3cccc(O)c3oc2c1						64 µg/mL (≈ 235 µM)	> 512	> 512	64 (≈ 235 µM)	> 512	128 (≈ 470 µM)	
CC(C)[C@H](C)CC[C@@H](C)[C@H]1CC[C@H]2[C@@H]3CC=C4C[C@@H](O)CC[C@]4(C)[C@H]3CC[C@]12C	inactive	inactive	inactive	inactive	inactive	inactive						
COc1cc2c(=O)c3ccccc3oc2cc1O						64 µg/mL (≈ 264 µM)	64 (≈ 264 µM)	64 (≈ 264 µM)	32 (≈ 132 µM)	64 (≈ 264 µM)	64 (≈ 264 µM)	
CCCCC(C(=O)OC)[C@]12C(=O)[C@](CC=C(C)C)(C[C@H](CC=C(C)C)C1(C)C)C(=O)C(C(=O)CCC)=C2O (some centres not stated)						2 µg/mL (≈ 3.78 µM)	0.25 (≈ 0.473 µM)	0.25 (≈ 0.473 µM)	0.5 (≈ 0.946 µM)	1 (≈ 1.89 µM)	1 (≈ 1.89 µM)	Active
CC[C@H](/C=C/[C@@H](C)[C@H]1CC[C@H]2[C@@H]3CC=C4C[C@@H](O)CC[C@]4(C)[C@H]3CC[C@]12C)C(C)C	inactive	inactive	inactive	inactive	inactive	inactive						
COc1cc([C@@H]2Oc3c(OC)cc4c(=O)c5ccccc5oc4c3O[C@H]2CO)ccc1O						> 512 µg/mL	> 512	> 512	> 512	> 512	> 512	
CCn1cc(C(=O)O)c(=O)c2cc(F)c(N3CCNCC3)cc21 [NORFLOXACIN]						32 µg/mL (≈ 100 µM)	0.5 (≈ 1.57 µM)	8 (≈ 25.1 µM)	128 (≈ 401 µM)	0.5 (≈ 1.57 µM)	0.5 (≈ 1.57 µM)	
COc1cc2c(=O)c3ccccc3oc2c(O)c1O						32 µg/mL (≈ 124 µM)	32 (≈ 124 µM)	16 (≈ 62 µM)	16 (≈ 62 µM)	64 (≈ 248 µM)	64 (≈ 248 µM)	
